pIC50: −log10 of the molar value. Active and inactive are the calls of the source. The rule behind the calls is not given here.
Key:
Clavispora lusitaniae = experiment: Antifungal activity against Clavispora lusitaniae 2446/I by microdilution method
Candida parapsilosis = experiment: Antifungal activity against Candida parapsilosis ATCC 22019 by microdilution method; type: functional; conditions: Lodderomyces parapsilosis
Pichia kudriavzevii [1] = experiment: Antifungal activity against Candida krusei E28 by microdilution method; type: functional
Nakaseomyces glabratus = experiment: Antifungal activity against Candida glabrata 20/I by microdilution method; type: functional
Aspergillus fumigatus = experiment: Antifungal activity against Aspergillus fumigatus 231 by microdilution method; type: functional
Lichtheimia corymbifera = experiment: Antifungal activity against Absidia corymbifera 272 by microdilution method; type: functional
Candida albicans [2] = experiment: Antifungal activity against Candida albicans ATCC 44859 by microdilution method; type: functional
Trichosporon beigelii = experiment: Antifungal activity against Trichosporon beigelii 1188 by microdilution method; type: functional
Pichia kudriavzevii [3] = experiment: Antifungal activity against Candida krusei ATCC 6258 by microdilution method; type: functional
[4] = tested on: Trichophyton mentagrophytes; experiment: Antifungal activity against Trichophyton mentagrophytes 445 by microdilution method; type: functional
Candida tropicalis = experiment: Antifungal activity against Candida tropicalis 156 by microdilution method; type: functional
Nannizzia gypsea = experiment: Antifungal activity against Microsporum gypseum by microdilution method; type: functional
Candida albicans [5] = experiment: Antifungal activity against Candida albicans ATCC 90028 by microdilution method; type: functional
L1210 [6] = experiment: Growth inhibition of mouse L1210 cells at 10 umol/L; type: functional, cell-based
Method in brief: (§1)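 Single-concentration cytostatic screen at 10 µmol L⁻¹ on mouse lymphocytic leukemia L1210 (ATCC CCL 219), human acute lymphoblastic leukemia CCRF-CEM T lymphoblastoid cells (ATCC CCL 119), human promyelocytic leukemia HL-60 (ATCC CCL 240) and human cervix carcinoma HeLa S3 (ATCC CCL 2.2).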

HeLa S3 = experiment: Growth inhibition of human HeLaS3 cells at 10 umol/L; type: functional, cell-based
Method in brief: as §1

HL-60 = experiment: Growth inhibition of human HL60 cells at 10 umol/L; type: functional, cell-based
Method in brief: as §1

CCRF-CEM = experiment: Growth inhibition of human CCRF-CEM cells at 10 umol/L; type: functional, cell-based
Method in brief: as §1

L1210 [7] = experiment: Growth inhibition of mouse L1210 cells; type: functional, cell-based
HT-29 = experiment: Growth inhibition of human HT-29 cells; type: functional, cell-based

| MIC (Clavispora lusitaniae) [µM] | MIC (Candida parapsilosis) [µM] | MIC (Pichia kudriavzevii [1]) [µM] | MIC (Nakaseomyces glabratus) [µM] | MIC (Aspergillus fumigatus) [µM] | MIC (Lichtheimia corymbifera) [µM] | MIC (Candida albicans [2]) [µM] | MIC (Trichosporon beigelii) [µM] | MIC (Pichia kudriavzevii [3]) [µM] | MIC [4] [µM] | MIC (Candida tropicalis) [µM] | MIC (Nannizzia gypsea) [µM] | MIC (Candida albicans [5]) [µM] | pIC50 (L1210 [7]) | pIC50 (HT-29) | SMILES | inhibition (L1210 [6]) | inhibition (HeLa S3) | inhibition (HL-60) | inhibition (CCRF-CEM) |
| --- | --- | --- | --- | --- | --- | --- | --- | --- | --- | --- | --- | --- | --- | --- | --- | --- | --- | --- | --- |
| ≥ 62.5 | ≥ 62.5 | ≥ 62.5 | ≥ 62.5 | ≥ 62.5 | ≥ 62.5 | ≥ 62.5 | ≥ 62.5 | ≥ 62.5 | ≥ 62.5 | ≥ 62.5 | ≥ 62.5 | ≥ 62.5 | – | – | CC(C)(C)C(=O)OCC1C=C(c2ccccc2)C(=O)OC1 (stereo unspecified) | – | – | – | – |
| – | – | – | – | – | – | – | – | – | – | – | – | – | – | – | O=C1OCC(CO)C=C1c1ccc(Cl)c(Cl)c1 (stereo unspecified) | inactive | inactive | inactive | inactive |
| ≥ 62.5 | ≥ 62.5 | ≥ 62.5 | ≥ 62.5 | ≥ 62.5 | ≥ 62.5 | ≥ 62.5 | ≥ 62.5 | ≥ 62.5 | ≥ 62.5 | ≥ 62.5 | ≥ 62.5 | ≥ 62.5 | – | – | CC(C)(C)C(=O)OCC1C=C(c2ccc(Br)cc2)C(=O)OC1 (stereo unspecified) | – | – | – | – |
| ≥ 62.5 | ≥ 62.5 | ≥ 62.5 | ≥ 62.5 | ≥ 62.5 | ≥ 62.5 | ≥ 62.5 | ≥ 62.5 | ≥ 62.5 | ≥ 62.5 | ≥ 62.5 | ≥ 62.5 | ≥ 62.5 | – | – | CC(=O)OCC1C=C(c2ccc(Br)cc2)C(=O)OC1 (stereo unspecified) | – | – | – | – |
| ≥ 62.5 | ≥ 62.5 | ≥ 62.5 | ≥ 62.5 | ≥ 62.5 | ≥ 62.5 | ≥ 62.5 | ≥ 62.5 | ≥ 62.5 | ≥ 62.5 | ≥ 62.5 | ≥ 62.5 | ≥ 62.5 | – | – | O=C1OCC(COC(=O)c2ccccc2)C=C1c1ccccc1 (stereo unspecified) | – | – | – | – |
| ≥ 62.5 | ≥ 62.5 | ≥ 62.5 | ≥ 62.5 | ≥ 62.5 | ≥ 62.5 | ≥ 62.5 | ≥ 62.5 | ≥ 62.5 | ≥ 62.5 | ≥ 62.5 | ≥ 62.5 | ≥ 62.5 | – | – | COc1ccc(C2=CC(COC(=O)C(C)(C)C)COC2=O)cc1 (stereo unspecified) | – | – | – | – |
| ≥ 62.5 | ≥ 62.5 | ≥ 62.5 | ≥ 62.5 | ≥ 62.5 | ≥ 62.5 | ≥ 62.5 | ≥ 62.5 | ≥ 62.5 | ≥ 62.5 | ≥ 62.5 | ≥ 62.5 | ≥ 62.5 | – | – | CC(=O)OCC1C=C(c2ccccc2)C(=O)OC1 (stereo unspecified) | – | – | – | – |
| ≥ 62.5 | ≥ 62.5 | ≥ 62.5 | ≥ 62.5 | ≥ 62.5 | ≥ 62.5 | ≥ 62.5 | ≥ 62.5 | ≥ 62.5 | ≥ 62.5 | ≥ 62.5 | ≥ 62.5 | ≥ 62.5 | 5.23 | – | O=C1OCC(COC(=O)c2ccccc2)C=C1c1ccc(Cl)c(Cl)c1 (stereo unspecified) | – | – | – | – |
| ≥ 62.5 | ≥ 62.5 | ≥ 62.5 | ≥ 62.5 | ≥ 62.5 | ≥ 62.5 | ≥ 62.5 | ≥ 62.5 | ≥ 62.5 | ≥ 62.5 | ≥ 62.5 | ≥ 62.5 | ≥ 62.5 | – | – | CC(C)(C)C(=O)OCC1C=C(c2ccc(Cl)c(Cl)c2)C(=O)OC1 (stereo unspecified) | – | – | – | – |
| ≥ 62.5 | ≥ 62.5 | ≥ 62.5 | ≥ 62.5 | ≥ 62.5 | ≥ 62.5 | ≥ 62.5 | ≥ 62.5 | ≥ 62.5 | ≥ 62.5 | ≥ 62.5 | ≥ 62.5 | ≥ 62.5 | – | – | CC(C)(C)C(=O)OCC1C=C(c2cccc(Cl)c2)C(=O)OC1 (stereo unspecified) | – | – | – | – |
| ≥ 62.5 | ≥ 62.5 | ≥ 62.5 | ≥ 62.5 | ≥ 62.5 | ≥ 62.5 | ≥ 62.5 | ≥ 62.5 | ≥ 62.5 | ≥ 62.5 | ≥ 62.5 | ≥ 62.5 | ≥ 62.5 | – | – | COc1ccc(C2=CC(COC(C)=O)COC2=O)cc1 (stereo unspecified) | – | – | – | – |
| ≥ 62.5 | ≥ 62.5 | ≥ 62.5 | ≥ 62.5 | ≥ 62.5 | ≥ 62.5 | ≥ 62.5 | ≥ 62.5 | ≥ 62.5 | ≥ 62.5 | ≥ 62.5 | ≥ 62.5 | ≥ 62.5 | – | – | CC(C)(C)C(=O)OCC1C=C(c2ccc(Cl)cc2)C(=O)OC1 (stereo unspecified) | – | – | – | – |
| ≥ 62.5 | ≥ 62.5 | ≥ 62.5 | ≥ 62.5 | ≥ 62.5 | ≥ 62.5 | ≥ 62.5 | ≥ 62.5 | ≥ 62.5 | ≥ 62.5 | ≥ 62.5 | ≥ 62.5 | ≥ 62.5 | – | – | CC(=O)OCC1C=C(c2ccc(Cl)cc2)C(=O)OC1 (stereo unspecified) | – | – | – | – |
| ≥ 62.5 | ≥ 62.5 | ≥ 62.5 | ≥ 62.5 | ≥ 62.5 | ≥ 62.5 | ≥ 62.5 | ≥ 62.5 | ≥ 62.5 | ≥ 62.5 | ≥ 62.5 | ≥ 62.5 | ≥ 62.5 | – | – | CC(=O)OCC1C=C(c2cccc(Cl)c2)C(=O)OC1 (stereo unspecified) | – | – | – | – |
| ≥ 62.5 | ≥ 62.5 | ≥ 62.5 | ≥ 62.5 | ≥ 62.5 | ≥ 62.5 | ≥ 62.5 | ≥ 62.5 | ≥ 62.5 | ≥ 62.5 | ≥ 62.5 | ≥ 62.5 | ≥ 62.5 | 5.14 | 5.61 | CC(=O)OCC1C=C(c2ccc(Cl)c(Cl)c2)C(=O)OC1 (stereo unspecified) | – | – | – | – |
| ≥ 62.5 | ≥ 62.5 | ≥ 62.5 | ≥ 62.5 | ≥ 62.5 | ≥ 62.5 | ≥ 62.5 | ≥ 62.5 | ≥ 62.5 | ≥ 62.5 | ≥ 62.5 | ≥ 62.5 | ≥ 62.5 | – | 5.53 | O=C1OCC(COC(=O)c2ccccc2)C=C1c1ccc(Cl)cc1 (stereo unspecified) | inactive | – | inactive | – |
| ≥ 62.5 | ≥ 62.5 | ≥ 62.5 | ≥ 62.5 | ≥ 62.5 | ≥ 62.5 | ≥ 62.5 | ≥ 62.5 | ≥ 62.5 | ≥ 62.5 | ≥ 62.5 | ≥ 62.5 | ≥ 62.5 | – | – | COc1ccc(C2=CC(COC(=O)c3ccccc3)COC2=O)cc1 (stereo unspecified) | – | – | – | – |
| ≥ 62.5 | ≥ 62.5 | ≥ 62.5 | ≥ 62.5 | ≥ 62.5 | ≥ 62.5 | ≥ 62.5 | ≥ 62.5 | ≥ 62.5 | ≥ 62.5 | ≥ 62.5 | ≥ 62.5 | ≥ 62.5 | – | – | O=C1OCC(COC(=O)c2ccccc2)C=C1c1cccc(Cl)c1 (stereo unspecified) | – | – | – | – |

From ChEMBL document CHEMBL1287798, “3,5-disubstituted pyranone analogues of highly antifungally active furanones: conversion of biological effect from antifungal to cytostatic” (Bioorg Med Chem Lett, 2010)
